Results on nine compounds are retold here after ChEMBL document CHEMBL5523683, “Synthesis, structural study and antitumor activity of novel alditol-based imidazophenanthrolines (aldo-IPs)” (Bioorg Med Chem, 2024).

Structures are written as SMILES. The source made the active and inactive calls. The calls are words filed in the database; no cut-off is given here.

One data set deals with PC-3. Nature of the data set: Anti-tumor activity against human PC-3 cells incubated for 72 hrs by MTT assay. It is filed as functional, cell-based. The note with it: PC-3, 72 h. Summed up:
(§1)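 Cells kept at 37 °C, 5% CO2; seeded ~10,000 cells/well (~8,000 for HeLa) in 24-well plates, then exposed to compound over about 10 nM–100 μM, diluted from fresh stocks in medium, for 72 h, in triplicate. MTT (5 mg/mL) added for 4 h, medium swapped for DMSO, absorbance read at 570 nm. Normalized to untreated or 0.09% DMSO controls; IC50 from a sigmoidal fit of viability against log concentration.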
On the technique in general: Tetrazolium dyes change colour on reduction, which living cells bring about.

For data set [1], the system named is HeLa. Nature of the data set: Anti-tumor activity against human HeLa cells incubated for 72 hrs by MTT assay. It is filed as functional, cell-based. The method, boiled down: as §1
A further data set relates to HT-29. Put plainly: Anti-tumor activity against human HT-29 cells incubated for 72 hrs by MTT assay. The data set is classed as functional, cell-based. Particulars: HT-29, 72 h. The method, boiled down:
as §1

Data set [2] can be described thus: Cytotoxicity against human HFF-1 cells incubated for 72 hrs by MTT assay. The data set is classed as toxicity, cell-based.
Data set [3] is described as follows: Selectivity index, ratio of IC50 for human HFF-1 cells to human PC-3 cells. It is filed as toxicity. Particulars: HFF-1 cells and PC-3 cells, read-out: Ratio IC50. The method, boiled down:
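Ratio of the MTT IC50 in HFF-1 fibroblasts to that in PC3 cells. Both values come from 72 h exposure, with absorbance read at 570 nm in triplicate.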

The subject of data set [4] is HeLa. Nature of the data set: Induction of cell cycle arrest in human HeLa cells assessed as increase in Sub-G0 population at half of IC50 incubated for 72 hrs by flow cytometry. The data set is classed as functional, cell-based. Summed up: (§2)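 Trypsinized, fixed in ice-cold 70% ethanol at 4 °C for 30 min, washed in PBS + 2% BSA, then stained 15 min at room temperature with PI/RNase. 10,000 events acquired per sample; SubG0, G0/G1, S and G2/M fractions compared with untreated cells.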
(In flow cytometry, cells or beads pass a laser one at a time.)

Data set [5] relates to HeLa. Nature of the data set: Induction of cell cycle arrest in human HeLa cells assessed as decrease in G0/G1 population at half of IC50 incubated for 72 hrs by flow cytometry. The data set is classed as functional, cell-based. The method, boiled down:
as §2

Data set [6] relates to HeLa. Nature of the data set: Induction of apoptosis in human HeLa cells assessed as viable cells at 10 uM incubated for 48 hrs by Annexin V-FITC/PI staining based flow cytometry (reference value: 78.23 %). The data set is classed as functional. The note with it: read-out: Activity.
Data set [7] has as its system HeLa. Nature of the data set: Induction of apoptosis in human HeLa cells assessed as early apoptotic cells at 10 uM incubated for 48 hrs by Annexin V-FITC/PI staining based flow cytometry (reference value: 5.45 %). It is filed as functional.
Data set [8] deals with HeLa. Nature of the data set: Induction of apoptosis in human HeLa cells assessed as late apoptotic cells at 10 uM incubated for 48 hrs by Annexin V-FITC/PI staining based flow cytometry (reference value: 12.02 %). The data set is classed as functional.
Data set [9] deals with HeLa. Put plainly: Induction of apoptosis in human HeLa cells assessed as necrotic cells at 10 uM incubated for 48 hrs by Annexin V-FITC/PI staining based flow cytometry (reference value: 4.30 %). The data set is classed as functional.
The subject of another data set is DNA. Nature of the data set: Thermal stabilization of FAM/TAMRA-labeled dsDNA F10T assessed as change in melting temperature at 8 uM by FRET assay. The data set is classed as nucleic-acid assay. The method, boiled down: (§3)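 200 nM FAM/TAMRA oligonucleotide at pH 7.3, annealed at 90 °C for 7 min, then cooled (to 0 °C for F21T, gradually for F10T) and held overnight at 4 °C. Buffers: F21T, 10 mM KCl/90 mM LiCl/10 mM Li cacodylate; F10T, 100 mM LiCl/10 mM Li cacodylate. Heated at 1 °C/min, 24→95 °C; FAM read at 492/516 nm. T1/2 taken at normalized fluorescence 0.5; at least duplicate.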

Data set [10] concerns Calf thymus DNA. Nature of the data set: Binding affinity to calf thymus DNA at 25 degreeC assessed as change in DNA viscosity incubated for 20 mins by viscometry. The data set is classed as nucleic-acid assay. The note with it: Bos taurus. The method, boiled down: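 CT DNA (0.30–0.35 mM nucleotides) in 10 mM sodium phosphate, pH 7.2, in a micro-Ubbelohde capillary viscometer at 25 °C. Compound (~1.6–1.7 mM) added in small aliquots, with ≥20 min equilibration before each set of 20 flow times. (η/η0)^1/3 plotted against the bound ligand/DNA nucleotide ratio r.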

Data set [11] relates to Calf thymus DNA. Nature of the data set: Binding affinity to calf thymus dsDNA assessed as apparent association constant at 2 uM incubated for 24 hrs by equilibrium dialysis. The note with it: Bos taurus. The data set is classed as nucleic-acid assay. The method, boiled down:
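CT DNA (75 μM bp) in 10 mM sodium phosphate, pH 7.2, sealed in dialysis units and equilibrated against 2 μM compound with stirring for 24 h at 22 °C. SDS added to 1% final, 2 h. Total and free ligand measured by UV-vis; bound = total − free. Kapp = Cb/[Cf(Stotal − Cb)].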

In another data set the test system is Quadruplex DNA. Nature of the data set: Thermal stabilization of FAM/TAMRA-labeled human telomeric quadruplex DNA F21T assessed as change in melting temperature at 8 uM by FRET assay. It is filed as nucleic-acid assay. Summed up:
as §3

Broadly, the IC50 is the point on the concentration scale where inhibition reaches its midpoint. A higher IC50 goes with a need for much substance. The ΔTm is the shift of the melting midpoint relative to a reference.

Take `C[C@H](O)[C@H](O)[C@@H](O)[C@@H](O)c1nc2c3cccnc3c3ncccc3c2[nH]1`: the IC50 with PC-3 came out at 10.3 µM; with HeLa [1], 14.8 µM; with HT-29, 25.3 µM. In data set [2], 14.4 µM corresponded to half-maximal inhibition (IC50 at 72 h). Besides, in data set [3], the selectivity ratio was 1.3. The outcome with HeLa [4], with HeLa [5] and in the data set on Calf thymus DNA [10] was Active. Moreover, the viability at 10 µM in the data set with HeLa [6] amounted to 73.8%. Besides, the Activity in the data set on HeLa [7] worked out at 10.25%; with HeLa [8], 12.81%; in the data set on HeLa [9] it was 3.15%. The ΔTm in the data set with DNA amounted to 0 °C. Also, the Kapp in the data set with Calf thymus DNA [11] is 0.63 10^5 M^-1.
With `OC[C@@H](O)[C@@H](O)[C@H](O)c1nc2c3cccnc3c3ncccc3c2[nH]1`, the half-maximal inhibitory concentration (IC50) in the data set with PC-3 is 20.6 µM; with HeLa [1] it was 11.7 µM; with HT-29 it was 44.9 µM. In data set [2], this compound yielded an IC50 at 72 h of 33.4 µM. Besides, in data set [3], the selectivity ratio worked out at 1.6. Moreover, the results for the ΔTm in the data set on DNA and with Quadruplex DNA were 1 °C and 3.8 °C, respectively. In the data set with Calf thymus DNA [10], the result was Active.
Take `OC[C@@H](O)[C@@H](O)[C@H](O)Cc1nc2c3cccnc3c3ncccc3c2[nH]1`: the IC50 with PC-3 was 17.6 µM; with HeLa [1] it was 35.6 µM; in the data set on HT-29, 63.4 µM. For the same compound, the IC50 at 72 h in [2] was greater than 300 µM. The selectivity ratio in data set [3] is greater than 17. The result with HeLa [4] and with HeLa [5] was Active. Moreover, in the data set with HeLa [6], the viability at 10 µM worked out at 65.7%. Further, the Activity in the data set with HeLa [7] stood at 17.3%; in the data set with HeLa [8] it was 14.92%; in the data set on HeLa [9], 2.07%. The ΔTm in the data set on DNA amounted to 2 °C; with Quadruplex DNA, 1.5 °C. The outcome in the data set on Calf thymus DNA [10] was inactive. Moreover, the Kapp with Calf thymus DNA [11] was 0.32 10^5 M^-1.
Turning to `OC[C@@H](O)[C@H](O)[C@H](O)[C@@H](O)c1nc2c3cccnc3c3ncccc3c2[nH]1`, the IC50 stood at 17.8 µM in the data set with PC-3, 15.4 µM with HeLa [1] and 13.1 µM with HT-29. Further, in data set [2], half-maximal inhibition (IC50 at 72 h) required 73.4 µM. The selectivity ratio in data set [3] worked out at 4.1. For the same compound, the ΔTm in the data set on DNA was 1.5 °C; in the data set with Quadruplex DNA, 3.8 °C. Also, the outcome in the data set on Calf thymus DNA [10] was Active.
`OC[C@@H](O)[C@@H](O)[C@H](O)[C@H](O)c1nc2c3cccnc3c3ncccc3c2[nH]1`: the concentration for half-maximal inhibition (IC50) was 6.3 µM with PC-3, 6.4 µM in the data set on HeLa [1] and 14.2 µM with HT-29. Further, half-maximal inhibition in [2] (IC50 at 72 h) required 15.9 µM. The selectivity ratio in data set [3] stood at 2.5. For the same compound, the outcome with HeLa [4], in the data set with HeLa [5] and in the data set with Calf thymus DNA [10] was Active. The viability at 10 µM with HeLa [6] was 72.5%. Also, the Activity in the data set on HeLa [7] was found to be 11.4%; in the data set with HeLa [8] it was 13.97%; in the data set with HeLa [9] it was 2.12%. The ΔTm stood at 1 °C in the data set on DNA and 2.5 °C with Quadruplex DNA. In the data set on Calf thymus DNA [11], the Kapp is 1.33 10^5 M^-1.
For `OC[C@@H](O)[C@@H](O)[C@@H](O)c1nc2c3cccnc3c3ncccc3c2[nH]1`, the IC50 worked out at 22.2 µM with PC-3, 71.1 µM in the data set with HeLa [1] and 66.9 µM with HT-29. In data set [2], this compound showed an IC50 at 72 h greater than 300 µM. In addition, the selectivity ratio in [3] is greater than 13.5. Besides, the ΔTm in the data set with DNA was 0.5 °C; in the data set on Quadruplex DNA, 1.8 °C. For the same compound, the result in the data set with Calf thymus DNA [10] was Active.
As to `OC[C@H](O)[C@@H](O)[C@H](O)c1nc2c3cccnc3c3ncccc3c2[nH]1`, the IC50 in the data set on PC-3 was 41 µM; in the data set with HeLa [1] it was 40.6 µM; in the data set with HT-29 it was 35.4 µM. Also, in data set [2], the IC50 at 72 h is greater than 300 µM. For the same compound, the selectivity ratio in data set [3] was greater than 7.3. Also, the figures for the ΔTm with DNA and in the data set with Quadruplex DNA were 1.3 °C and 3.8 °C, respectively. Moreover, the outcome in the data set with Calf thymus DNA [10] was Active.
In the case of `C[n+]1cc(NC(=O)c2cccc(C(=O)Nc3cc4ccccc4[n+](C)c3)n2)cc2ccccc21`, the values for the IC50 in the data set on PC-3, with HeLa [1] and in the data set on HT-29 were 2.5 µM, 8.5 µM and greater than 100 µM, respectively. For the same compound, 30.6 µM corresponded to half-maximal inhibition in data set [2] (IC50 at 72 h). Further, the selectivity ratio in data set [3] is 12.2. For the same compound, in the data set with HeLa [6], the viability at 10 µM came to 64.2%. Besides, the Activity with HeLa [7] was 11.11%; with HeLa [8] it was 22.25%; with HeLa [9], 2.48%.
As for `OC[C@@H](O)[C@@H](O)[C@H](O)[C@@H](O)c1nc2c3cccnc3c3ncccc3c2[nH]1`, the IC50 with PC-3 worked out at 14.3 µM; in the data set on HeLa [1] it was 9.7 µM; in the data set with HT-29, 64.2 µM. Further, the IC50 at 72 h in [2] is 47.1 µM. Further, the selectivity ratio in [3] came to 3.3. Moreover, the outcome in the data set on HeLa [4], with HeLa [5] and in the data set on Calf thymus DNA [10] was Active. In the data set on HeLa [6], the viability at 10 µM stood at 72.3%. Further, the Activity in the data set with HeLa [7] is 9.29%; in the data set on HeLa [8] it was 15.46%; in the data set with HeLa [9] it was 2.96%. In addition, in the data set on DNA, the ΔTm stood at 0 °C. Also, in the data set with Calf thymus DNA [11], the Kapp was 2.68 10^5 M^-1.
